Assay results: ChEMBL document CHEMBL1124871, “Synthesis and antiviral activity of some acyclic and C-acyclic pyrrolo[2,3-d]pyrimidine nucleoside analogues” (J Med Chem, 1990)
pIC50: −log10 of the molar value.

Tested on: Human immunodeficiency virus
Experiment: Inhibitory activity against HIV in Alex cells
Assay type: functional, organism-based
Conditions: Human immunodeficiency virus 1, Alex
Procedure, shortened: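 Alex cells preinfected with HIV for 3 h at 37 °C; compounds added in 3- or 5-fold dilutions (four for screening, eight for confirmation). Incubated 8 days at 37 °C in CO2, medium/sample changed on day 4. Reverse transcriptase measured on day 8. Uninfected cells exposed to the same dilutions for cytotoxicity. IC50 recorded.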
For `N#Cc1cn(CC(O)CO)c2nc(N)nc(O)c12` (centres undefined), the pIC50 was < 3.70. With `CSc1c(C#N)c2c(N)ncnc2n1COCCO` the pIC50 was < 3.70. For `CSc1c(C(N)=O)c2c(O)nc(N)nc2n1COC(CO)CO`, the pIC50 was < 3.70. For `NC(=O)c1cn(COCCO)c2nc(N)nc(O)c12`, the pIC50 was < 3.70. With `N#Cc1cn(COCCO)c2nc(N)nc(O)c12` the pIC50 was < 3.70. In the case of `CSc1c(C(N)=O)c2c(N)ncnc2n1CC(O)CO` (centres undefined), the pIC50 was < 3.70. For `NC(=O)c1cn(CC(O)CO)c2nc(N)nc(O)c12` (centres undefined), the pIC50 was < 3.70. For `CSc1c(C#N)c2c(O)nc(N)nc2n1COC(CO)CO`, the pIC50 was < 3.70. With `CSc1c(C#N)c2c(O)nc(N)nc2n1CC(O)CCO` (centres undefined) the pIC50 was < 3.70. With `N#Cc1cn(CC(O)CCO)c2ncnc(N)c12` (centres undefined) the pIC50 was < 3.70. In the case of `CSc1c(C#N)c2c(O)nc(N)nc2n1CC(O)CO` (centres undefined), the pIC50 was < 3.70. For `CSc1c(C#N)c2c(O)nc(N)nc2n1COCCO`, the pIC50 was < 3.70. `N#Cc1cn(COCCO)c2ncnc(N)c12` gave a pIC50 of 4.34. For `NC(=O)c1cn(COCCO)c2ncnc(N)c12`, the pIC50 was < 3.70. In the case of `CSc1c(C(N)=O)c2c(N)ncnc2n1COCCO`, the pIC50 was < 3.70. With `NC(=O)c1cn(COC(CO)CO)c2ncnc(N)c12` the pIC50 was < 3.70. In the case of `CSc1c(C(N)=O)c2c(N)ncnc2n1CC(O)CCO` (centres undefined), the pIC50 was < 3.70. For `CSc1c(C#N)c2c(N)ncnc2n1CC(O)CO` (centres undefined), the pIC50 was < 3.70. With `NC(=O)c1cn(COC(CO)CO)c2nc(N)nc(O)c12` the pIC50 was < 3.70. `N#Cc1cn(COC(CO)CO)c2nc(N)nc(O)c12` gave a pIC50 of 5.52. `N#Cc1cn(CC(O)CO)c2ncnc(N)c12` (centres undefined) gave a pIC50 of 3.71. In the case of `N#Cc1cn(CC(O)CCO)c2nc(N)nc(O)c12` (centres undefined), the pIC50 was < 3.70. For `CSc1c(C(N)=O)c2c(N)ncnc2n1COC(CO)CO`, the pIC50 was < 3.70. In the case of `CSc1c(C(N)=O)c2c(O)nc(N)nc2n1CC(O)CO` (centres undefined), the pIC50 was < 3.70. For `NC(=O)c1cn(CC(O)CO)c2ncnc(N)c12` (centres undefined), the pIC50 was < 3.70. In the case of `NC(=O)c1cn(CC(O)CCO)c2ncnc(N)c12` (centres undefined), the pIC50 was < 3.70. With `CSc1c(C(N)=O)c2c(O)nc(N)nc2n1CC(O)CCO` (centres undefined) the pIC50 was < 3.70. Molecule `CSc1c(C#N)c2c(N)ncnc2n1COC(CO)CO` has a pIC50 of 4.70. With `NC(=O)c1cn(CC(O)CCO)c2nc(N)nc(O)c12` (centres undefined) the pIC50 was < 3.70. Work on `CSc1c(C#N)c2c(N)ncnc2n1CC(O)CCO` (centres undefined) yielded a pIC50 of 4.00. For `Cc1cn([C@H]2C[C@H](N=[N+]=[N-])[C@@H](CO)O2)c(=O)[nH]c1=O` [ZIDOVUDINE], the pIC50 was 8.00.

Tested on: Human alphaherpesvirus 2
Experiment: Inhibitory activity against herpes simplex virus
Assay type: functional, organism-based
Conditions: not given
Procedure, shortened: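 One-day-old confluent HEp-2 monolayers preinfected 1.5 h at 37 °C with HSV-2 (G and Lovelace strains); 3-fold dilutions over seven points, 72 h at 37 °C. Virus presence and toxicity scored visually by CPE. Uninfected cells with compound served as cytotoxicity control; virus inoculum checked by back-titration. IC50 recorded.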
`Nc1nc2c(ncn2COC(CO)CO)c(=O)[nH]1` [GANCICLOVIR] gave a pIC50 of 4.49.

Tested on: not listed separately
Experiment: Therapeutic ratio at 400 uM toxicity to Alex cells.
Assay type: cell-based
Conditions: human
In the case of `N#Cc1cn(COC(CO)CO)c2nc(N)nc(O)c12`, the selectivity ratio was 133. With `CSc1c(C#N)c2c(N)ncnc2n1COC(CO)CO` the selectivity ratio at 400 µM was 40.
